These results are taken from article PMC7116037 (Structure (London, England : 1993), 2020).

As a reminder, the Kd is the concentration at which binding is half-saturated.

One assay relates to βarr2. Description: HDX-MS profile of βarr2 upon C7pp binding. Further details: species or system Rattus norvegicus. The settings on record: 100 μM βarr2, 500 μM peptide, 1 h at room temperature.
A further assay concerns the target rat βarr2 (Rattus norvegicus, UniProt P29067). Description: Isothermal titration calorimetry of C7pp binding to full-length βarr2. As to conditions: 298 K, 20 mM Tris-HCl pH 8.0, 200 mM NaCl. Put shortly: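 Rat βarr2 (1–410 WT), expressed in E. coli BL21(DE3)pLysS, in 20 mM Tris-HCl pH 8.0, 200 mM NaCl at 100 μM or 30 μM in the cell, degassed at 295 K. Titration at 298 K: 2.5 μL of C7pp ([…] syringe solution) injected every 200 s with gentle stirring. Binding constant and stoichiometry fitted from the titration curve; n = 3 independent experiments.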

Assay [1] deals with truncated version of βarr2. Description: HDX-MS profile of truncated βarr2 upon co-incubation with C7pp. Further details: species or system Rattus norvegicus. As to conditions: truncated βarr2 lacking residues 357–410; data not shown.
In assay [2] the target is Rattus norvegicus wild-type β-arrestin 2 (βarr2 1-410) (Rattus norvegicus) (UniProt P29067). The assay is described as follows: ITC. (In general: Isothermal titration calorimetry measures the heat released or taken up as one component is titrated into another.)

Where a SMILES comes first, the peptide text is derived from it. [ ]: non-standard residue; d: D form. pT = C[C@@H](OP(=O)(O)O)[C@H](N)C(=O)O; pS = N[C@@H](COP(=O)(O)O)C(=O)O

Chain of Rattus norvegicus wild-type β-arrestin 2 (βarr2 1-410) (Rattus norvegicus) (P29067 whole entry): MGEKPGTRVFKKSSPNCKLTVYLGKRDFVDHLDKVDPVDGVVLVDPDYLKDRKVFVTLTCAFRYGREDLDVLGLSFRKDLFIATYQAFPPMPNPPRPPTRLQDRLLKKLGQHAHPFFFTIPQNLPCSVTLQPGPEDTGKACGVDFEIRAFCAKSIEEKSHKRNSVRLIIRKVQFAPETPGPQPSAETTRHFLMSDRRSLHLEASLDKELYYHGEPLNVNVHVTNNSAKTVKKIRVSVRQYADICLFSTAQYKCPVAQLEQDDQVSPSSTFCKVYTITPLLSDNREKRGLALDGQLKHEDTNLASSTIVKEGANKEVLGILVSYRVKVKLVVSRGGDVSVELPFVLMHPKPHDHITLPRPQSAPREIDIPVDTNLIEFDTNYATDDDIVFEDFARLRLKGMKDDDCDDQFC
Chain of rat βarr2 (P29067 whole entry): as above

Consider `CC[C@H](C)[C@H](N)C(=O)N[C@@H](Cc1ccccc1)C(=O)N[C@@H](CCCCN)C(=O)N[C@@H](Cc1ccc(O)cc1)C(=O)N[C@@H](COP(=O)(O)O)C(=O)N[C@@H](C)C(=O)N[C@@H](CCCCN)C(=O)N[C@H](C(=O)NCC(=O)N[C@@H](CC(C)C)C(=O)N[C@H](C(=O)N[C@@H](CCCCN)C(=O)N[C@@H](CC(C)C)C(=O)N[C@H](C(=O)N[C@@H](CC(=O)O)C(=O)O)[C@@H](C)CC)[C@@H](C)OP(=O)(O)O)[C@@H](C)OP(=O)(O)O` [C7pp] (H-IFKY[pS]AK[pT]GL[pT]KLID-OH; N-terminus and C-terminus assumed), for which, in the assay with βarr2, the “HDX-MS: helix formation in the finger loop” value is on record as “did not indicate a helix formation in the finger loop”. For the same compound, the “binding behaviour (ITC)” value on rat βarr2 was “monophasic binding with βarr2”. The “HDX profile of truncated βarr2 upon co-incubation” value in assay [1] was “did not change upon co-incubation with C7pp”.
CXCR7 phosphopeptide (C7pp) registered a Kd in assay [2] of 3.08 µM.
